Measurements as given in ChEMBL document CHEMBL1806465, “Synthesis and biological evaluation of 4-nitro-substituted 1,3-diaryltriazenes as a novel class of potent antitumor agents” (Eur J Med Chem, 2011).
Calls of active or inactive are those of the source. The rule behind the calls is not given here.

Tests used:
[1] = tested on: HeLa; test: Cell cycle arrest in human HeLa cells assessed as accumulation at G2/M phase at 7 uM after 72 hrs by propidium iodide staining -based flow cytometry (reference value: 9.7 %); type: functional
Procedure, shortened: (§1)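 HeLa seeded at 100 000 cells/well, treated next day with 0.78, 7 or 21 µM for 24, 48 or 72 h. Adherent plus floating cells collected, PBS-washed, fixed overnight in 70% ethanol at −20 °C, RNase A 30 µg/ml 1 h RT, propidium iodide 16.7 µg/ml 30 min dark; DNA content by flow cytometry, phase percentages including subG1 reported.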

[2] = tested on: MIA PaCa-2; test: Cytotoxicity against human MIAPaCa2 cells after 72 hrs by MTT assay; type: functional, cell-based; settings: MIA PaCa-2, 72 h
Procedure, shortened: (§2)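 MTT assay: 3000 cells/well seeded, compound added next day, each concentration in quadruplicate, 72 h at 37 °C; medium replaced with 20 µg MTT/well for 4 h, formazan dissolved in DMSO, OD 545 nm. […] Fibroblasts: normal skin fibroblasts from donor, DMEM/10% FBS, used at 32 and 36 population doublings.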

[3] = tested on: HeLa; test: Cytotoxicity against human HeLa cells after 72 hrs by MTT assay; type: functional, cell-based
[4] = tested on: HeLa; test: Induction of apoptotis in human HeLa cells assessed as morphological changes at 7 uM after 48 hrs by acridine orange and […] staining based epifluorescent microscopic analysis; type: functional, cell-based
Procedure, shortened: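 After 48 h at 7 µM, adherent and floating HeLa cells were pooled and resuspended in medium. AO (15 µg/mL stock) and EtBr (50 µg/mL stock) were added. Under epifluorescence, apoptosis was scored from condensed chromatin and apoptotic bodies, which distinguish it from necrosis.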

[5] = tested on: HeLa; test: Cell cycle arrest in human HeLa cells assessed as accumulation at G0/G1 phase at 21 uM after 24 hrs by propidium iodide staining -based flow cytometry (reference value: 60.6 %); type: functional; procedure, shortened: as §1
[6] = tested on: HeLa; test: Induction of apoptotis in human HeLa cells assessed as cleavage of procaspase 3 at 7 uM after 48 hrs by Western blot analysis; type: functional, cell-based
Procedure, shortened: (§3)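 HeLa cells were treated for 48 h at 7 µM and analysed by Western blot (10% SDS gels, nitrocellulose, HRP secondary, ECL, ERK2 loading control) for cleavage of apoptotic proteins. Antibodies: anti-PARP 1:4000; anti-caspase-3 and anti-caspase-8 1:1000; rabbit polyclonal anti-caspase-9 1:1000.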

[7] = tested on: HeLa; test: Cell cycle arrest in human HeLa cells assessed as accumulation at S phase at 0.78 uM after 24 hrs by propidium iodide staining -based flow cytometry (reference value: 27.7 %); type: functional; procedure, shortened: as §1
[8] = tested on: HeLa; test: Induction of Grp78 expression in human HeLa cells at 0.09 to 7 uM after 48 hrs by Western blot analysis; type: functional, cell-based
Procedure, shortened: (§4)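 Logarithmically growing HeLa cells were exposed to varying concentrations for 48 h, or to 7 µM for varying times. Cell extracts were run on 10% SDS gels and transferred to nitrocellulose. Membranes were blocked in 5% milk and probed with anti-Grp78 (1:1000, overnight, 4 °C), then an HRP secondary (1:5000, 2 h, RT). Detection was by ECL, with ERK2 reprobing as the loading control.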

[9] = Cytotoxicity against human Fibroblast cells after 72 hrs by MTT assay; type: cell-based; procedure, shortened: as §2
[10] = tested on: SW480; test: Cytotoxicity against human SW480 cells after 72 hrs by MTT assay; type: functional, cell-based; settings: SW480, 72 h; procedure, shortened: as §2
[11] = tested on: HeLa; test: Induction of ER stress in human HeLa cells assessed as expression of CHOP and Grp78
[12] = tested on: Nucleic Acid; test: Binding affinity to calf thymus DNA assessed as change in melting temperature at compound to DNA ratio of 0.3; type: nucleic-acid assay; settings: Bos taurus
Procedure, shortened: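 ct-DNA sonicated, filtered, in Na-cacodylate buffer pH 7, I = 0.05 mol dm-3, 2 x 10^-5 mol dm-3 (as phosphate, ε260 = 6600); compound/DNA ratio 0.3. Absorbance at 260 nm followed versus temperature, compound absorbance subtracted, curves normalized. Tm taken from first-derivative maximum, confirmed by tangent method; ΔTm = Tm(complex) − Tm(free DNA), mean of ≥2 runs, error ±0.5 °C.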

[13] = Stability of the compound in DMSO after 26.25 hrs by LC/MS/MS analysis in presence of 10% FBS; type: physicochemical; settings: cattle, DMSO with 10% FBS; read-out: Stability
[14] = tested on: HeLa; test: Cell cycle arrest in human HeLa cells assessed as accumulation at G0/G1 phase at 21 uM after 48 hrs by propidium iodide staining -based flow cytometry (reference value: 63.8 %); type: functional; procedure, shortened: as §1
[15] = tested on: HeLa; test: Induction of Grp78 expression in human HeLa cells at 7 uM after 16 to 48 hrs by Western blot analysis; type: functional, cell-based; procedure, shortened: as §4
[16] = tested on: HeLa; test: Cell cycle arrest in human HeLa cells assessed as accumulation at S phase at 21 uM after 48 hrs by propidium iodide staining -based flow cytometry (reference value: 26.3 %); type: functional; procedure, shortened: as §1
[17] = tested on: HeLa; test: Cell cycle arrest in human HeLa cells assessed as accumulation at S phase at 0.78 uM after 48 hrs by propidium iodide staining -based flow cytometry (reference value: 26.3 %); type: functional; procedure, shortened: as §1
[18] = tested on: HeLa; test: Induction of Grp78 expression in human HeLa cells at 7 uM up to 8 hrs by Western blot analysis; type: functional, cell-based; procedure, shortened: as §4
[19] = tested on: HeLa; test: Induction of apoptotis in human HeLa cells assessed as cleavage of procaspase 9 at 7 uM after 48 hrs by Western blot analysis; type: functional, cell-based; procedure, shortened: as §3
[20] = tested on: HeLa; test: Cell cycle arrest in human HeLa cells assessed as accumulation at G2/M phase at 21 uM after 24 hrs by propidium iodide staining -based flow cytometry (reference value: 11.7 %); type: functional; procedure, shortened: as §1
[21] = tested on: HeLa; test: Cell cycle arrest in human HeLa cells assessed as accumulation at G2/M phase at 7 uM after 24 hrs by propidium iodide staining -based flow cytometry (reference value: 11.7 %); type: functional; procedure, shortened: as §1
[22] = Therapeutic index, ratio IC50 for human MIAPaCa2 cells to IC50 for normal human fibroblasts; type: cell-based, MIA PaCa-2; settings: MIAPaCa2 cells versus normal human fibroblasts, read-out: Ratio IC50
Procedure, shortened: (§5)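 IC50 values came from an MTT assay. Cells were seeded at 3000 per well and dosed the next day, with each concentration in quadruplicate. After 72 h at 37 °C, MTT (20 µg/well) was added for 4 h; formazan was dissolved in DMSO and read at 545 nm. Each experiment was done three times. Normal skin fibroblasts were used at 32 and 36 population doublings. T.I. = tumor-cell IC50 / fibroblast IC50.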

[23] = Therapeutic index, ratio IC50 for human SW620 cells to IC50 for normal human fibroblasts; type: cell-based, SW-620; settings: SW620 cells versus normal human fibroblasts, read-out: Ratio IC50; procedure, shortened: as §5
[24] = tested on: HeLa; test: Cell cycle arrest in human HeLa cells assessed as accumulation at G2/M phase at 21 uM after 72 hrs by propidium iodide staining -based flow cytometry (reference value: 9.7 %); type: functional; procedure, shortened: as §1
[25] = Therapeutic index, ratio IC50 for human Hep2 cells to IC50 for normal human fibroblasts; type: cell-based, HEp-2; settings: Hep2 cells versus normal human fibroblasts, read-out: Ratio IC50; procedure, shortened: as §5
[26] = tested on: HeLa; test: Cell cycle arrest in human HeLa cells assessed as accumulation at G2/M phase at 0.78 uM after 72 hrs by propidium iodide staining -based flow cytometry (reference value: 9.7 %); type: functional; procedure, shortened: as §1

`CC(=O)N(/N=N/c1ccc([N+](=O)[O-])cc1Cl)c1ccc([N+](=O)[O-])cc1Cl` showed an Activity [1] of 7.6%, an IC50 [2] of 520 nM and an IC50 [3] of 630 nM. The Activity [4] was “Active”, the Activity [5] was 69.3% and the Activity [6] was “Active”. For the same compound, the Activity [7] was 15.1%, the Activity [8] was “Active” and the IC50 [9] was 14000 nM. For the same compound, the IC50 [10] was 530 nM, the Activity [11] was “Active” and the Activity [12] was “inactive”. The remaining at 26.25 h [13] was 57%, the Activity [14] was 73% and the Activity [15] was “Active”. For the same compound, the Activity [16] was 15.2%, the Activity [17] was 18.5% and the Activity [18] was “inactive”. For the same compound, the Activity [19] was “Active”, the Activity [20] was 10.5% and the Activity [21] was 10%. The selectivity ratio [22] was 0.037, the selectivity ratio [23] was 0.032 and the Activity [24] was 8.4%. It also gave a selectivity ratio [25] of 0.044 and an Activity [26] of 8.4%.
